The results in this text go back to ChEMBL document CHEMBL3259611, “Suppression of inflammatory responses by handelin, a guaianolide dimer from Chrysanthemum boreale, via downregulation of NF-κB signaling and pro-inflammatory cytokine production” (J Nat Prod, 2014).

Structures are written as SMILES. The source made the active and inactive calls. The calls are words filed in the database; no cut-off is given here.

The target of assay [1] is T1, Nuclear factor NF-kappa-B p105 subunit (Mus musculus) (UniProt P25799).
T1 sequence (whole entry): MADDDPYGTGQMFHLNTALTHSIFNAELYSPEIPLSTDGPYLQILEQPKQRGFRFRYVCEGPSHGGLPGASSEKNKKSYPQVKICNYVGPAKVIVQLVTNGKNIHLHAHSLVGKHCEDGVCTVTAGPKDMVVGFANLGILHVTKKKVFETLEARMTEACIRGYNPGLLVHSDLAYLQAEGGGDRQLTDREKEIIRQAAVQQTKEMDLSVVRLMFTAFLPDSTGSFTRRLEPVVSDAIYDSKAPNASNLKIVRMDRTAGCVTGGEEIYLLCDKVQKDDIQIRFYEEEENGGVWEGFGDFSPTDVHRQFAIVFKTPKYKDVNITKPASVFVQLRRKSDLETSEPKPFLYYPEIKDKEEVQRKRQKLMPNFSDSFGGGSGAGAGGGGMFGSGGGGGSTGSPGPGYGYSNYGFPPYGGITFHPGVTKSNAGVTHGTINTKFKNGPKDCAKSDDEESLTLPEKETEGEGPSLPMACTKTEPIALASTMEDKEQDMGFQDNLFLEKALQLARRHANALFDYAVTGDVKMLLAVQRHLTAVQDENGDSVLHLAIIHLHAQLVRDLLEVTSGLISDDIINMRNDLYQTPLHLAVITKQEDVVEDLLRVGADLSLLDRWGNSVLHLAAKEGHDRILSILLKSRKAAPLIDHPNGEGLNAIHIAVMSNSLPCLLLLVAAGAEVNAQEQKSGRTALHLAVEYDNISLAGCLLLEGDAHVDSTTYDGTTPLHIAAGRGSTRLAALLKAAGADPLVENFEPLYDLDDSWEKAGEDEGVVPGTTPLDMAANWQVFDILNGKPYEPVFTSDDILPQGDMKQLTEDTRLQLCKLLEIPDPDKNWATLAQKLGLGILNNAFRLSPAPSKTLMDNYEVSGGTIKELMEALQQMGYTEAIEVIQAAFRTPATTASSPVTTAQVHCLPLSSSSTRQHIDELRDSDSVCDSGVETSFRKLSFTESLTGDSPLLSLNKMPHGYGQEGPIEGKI
Put plainly: Inhibition of LPS-induced NFkappaB P50 protein nuclear translocation in mouse RAW264.7 cells at 10 uM after 30 mins by Western blotting analysis relative to control. In kind it is cell-based. The method in brief: (§1)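 Macrophages were exposed to compound for 30 min before LPS stimulation, with proteins extracted 30 min later. Nuclear extracts were prepared in Tris/KCl/NP-40 lysis buffer, then 420 mM NaCl buffer, and the cytosolic fraction was kept for IκB-α. Western blot on PVDF with ECL detection. Tests in triplicate; representative of three separate experiments.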

Assay [2] has as its target T2, Mitogen-activated protein kinase 1 and 3 (ERK2 and ERK1) (Mus musculus) (UniProt P63085+Q63844). Put plainly: Inhibition LPS-induced ERK1/2 phosphorylation at Thr202/Tyr204 in mouse RAW264.7 cells at 20 uM administered 30 mins prior to LPS challenge measured after 30 mins by Western blotting analysis. In kind it is cell-based. In a few lines: (§2)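 RAW 264.7 cells pretreated with compound for 30 min, then stimulated with LPS for 30 min. Protein extracts were Western blotted for phosphorylated ERK and JNK (SDS-PAGE, PVDF, ECL detection).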

In assay [3] the test system is RAW264.7. Put plainly: Antiinflammatory activity in mouse RAW264.7 cells assessed as inhibition LPS-induced miR-155 mRNA expression after 8 hrs by RT-PCR analysis. In kind it is functional, cell-based. In a few lines: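 LPS-stimulated RAW 264.7 cells, with or without compound, for 8 h. miR-155 measured by TaqMan qRT-PCR on 10 ng RNA, with stem-loop primer RT at 16 °C 30 min, 42 °C 30 min, 85 °C 5 min. Expression given as a ratio to β-actin. Mean ± SD of triplicates.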

Assay [4] deals with T1, Nuclear factor NF-kappa-B p105 subunit (Mus musculus). Put plainly: Inhibition of LPS-induced NF-kappaB p50 binding to DNA in mouse RAW264.7 cells at 10 to 40 uM after 1.5 hrs by spectrophotometry in presence of wild type oligonucleotide. In kind it is cell-based.
Assay [5] relates to RAW264.7. Description: Antiinflammatory activity in mouse RAW264.7 cells assessed as inhibition of LPS-induced iNOS protein expression after 16 hrs by Western blotting analysis. In kind it is functional, cell-based.
A further assay has as its system Rattus norvegicus. Description: Antiinflammatory activity in po dosed rat paw edema model assessed as inhibition of carrageenan-induced serum IL-1beta production administered 30 mins prior to carrageenan challenge measured after 6 hrs by ELISA relative to vehicle-treated control.
Assay [6] deals with RAW264.7. Put plainly: Antiinflammatory activity in mouse RAW264.7 cells assessed as inhibition LPS-induced IL-1beta mRNA expression at 40 uM after 4 hrs by RT-PCR analysis relative to control. In kind it is functional. In a few lines:
(§3)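 RAW 264.7 cells stimulated with LPS (1 μg/mL) with or without compound for 4 h. Total RNA was isolated and cytokine mRNA was analysed by RT-PCR: 94 °C 4 min, then 25−30 cycles of 94/55/72 °C for 30 s each, then 72 °C 5 min. Products were run on 2% agarose and stained with SYBR-Safe. Triplicate, representative of three experiments.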

Assay [7] addresses T1, Nuclear factor NF-kappa-B p105 subunit (Mus musculus). Description: Inhibition of LPS-induced NF-kappaB p50 binding to DNA in mouse RAW264.7 cells at 10 to 40 uM after 1.5 hrs by spectrophotometry. In kind it is cell-based.
For assay [8] the target is unchanged. Put plainly: Inhibition of LPS-induced NFkappaB P50 protein nuclear translocation in mouse RAW264.7 cells at 40 uM after 30 mins by Western blotting analysis relative to control. In kind it is cell-based. In a few lines: as §1
Assay [9] deals with RAW264.7. Put plainly: Antiinflammatory activity in mouse RAW264.7 cells assessed as inhibition LPS-induced TNF-alpha mRNA expression at 40 uM after 4 hrs by RT-PCR analysis relative to control. In kind it is functional. The method in brief:
as §3

Assay [10] has as its system RAW264.7. Description: Antiinflammatory activity in mouse RAW264.7 cells assessed as inhibition LPS-induced IL-1beta protein expression at 10 uM after 4 hrs by Western blotting analysis. In kind it is functional. In a few lines: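 RAW 264.7 cells stimulated with LPS (1 μg/mL) with or without compound for 4 h. Lysates were resolved by 6−15% SDS-PAGE and blotted to PVDF. Blocked in 5% milk/PBST, primary antibody overnight at 4 °C, secondary antibody 2 h, detected by ECL. Triplicate, representative of three experiments.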

The target in assay [11] is Transcription factor p65 (Mus musculus) (UniProt Q04207). Description: Inhibition of LPS-induced NFkappaB P65 protein nuclear translocation in mouse RAW264.7 cells at 40 uM after 30 mins by Western blotting analysis relative to control. In kind it is cell-based. The method in brief: as §1
Assay [12] deals with T2, Mitogen-activated protein kinase 1 and 3 (ERK2 and ERK1) (Mus musculus). Put plainly: Inhibition LPS-induced ERK1/2 phosphorylation at Thr202/Tyr204 in mouse RAW264.7 cells at 40 uM administered 30 mins prior to LPS challenge measured after 30 mins by Western blotting analysis. In kind it is cell-based. In a few lines: as §2
Assay [13] concerns RAW264.7. Put plainly: Antiinflammatory activity in mouse RAW264.7 cells assessed as inhibition LPS-induced TNF-alpha protein expression at 40 uM after 4 hrs by Western blotting analysis relative to control. In kind it is functional.

T2 sequence (P63085 whole entry, looked up): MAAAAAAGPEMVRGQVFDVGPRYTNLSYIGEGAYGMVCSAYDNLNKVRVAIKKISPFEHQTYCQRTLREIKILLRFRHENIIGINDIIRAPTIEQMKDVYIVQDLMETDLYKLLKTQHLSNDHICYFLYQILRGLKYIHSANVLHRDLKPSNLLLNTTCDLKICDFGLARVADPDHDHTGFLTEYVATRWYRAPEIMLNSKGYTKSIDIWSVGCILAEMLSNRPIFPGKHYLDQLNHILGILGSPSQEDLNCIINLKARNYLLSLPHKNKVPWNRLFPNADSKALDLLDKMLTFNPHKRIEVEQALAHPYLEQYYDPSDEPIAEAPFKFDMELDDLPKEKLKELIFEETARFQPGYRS
T2 sequence (Q63844 whole entry, looked up): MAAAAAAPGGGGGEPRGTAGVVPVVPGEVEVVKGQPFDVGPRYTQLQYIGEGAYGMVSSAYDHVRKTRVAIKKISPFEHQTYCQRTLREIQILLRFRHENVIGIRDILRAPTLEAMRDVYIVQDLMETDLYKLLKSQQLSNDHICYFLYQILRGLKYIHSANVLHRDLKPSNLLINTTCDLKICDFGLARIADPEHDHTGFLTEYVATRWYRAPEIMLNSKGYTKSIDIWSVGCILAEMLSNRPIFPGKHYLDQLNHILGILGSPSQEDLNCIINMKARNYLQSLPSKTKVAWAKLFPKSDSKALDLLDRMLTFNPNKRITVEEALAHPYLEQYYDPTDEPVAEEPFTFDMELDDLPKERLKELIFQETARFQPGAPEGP
Sequence of Transcription factor p65 (Mus musculus) (Q04207 whole entry): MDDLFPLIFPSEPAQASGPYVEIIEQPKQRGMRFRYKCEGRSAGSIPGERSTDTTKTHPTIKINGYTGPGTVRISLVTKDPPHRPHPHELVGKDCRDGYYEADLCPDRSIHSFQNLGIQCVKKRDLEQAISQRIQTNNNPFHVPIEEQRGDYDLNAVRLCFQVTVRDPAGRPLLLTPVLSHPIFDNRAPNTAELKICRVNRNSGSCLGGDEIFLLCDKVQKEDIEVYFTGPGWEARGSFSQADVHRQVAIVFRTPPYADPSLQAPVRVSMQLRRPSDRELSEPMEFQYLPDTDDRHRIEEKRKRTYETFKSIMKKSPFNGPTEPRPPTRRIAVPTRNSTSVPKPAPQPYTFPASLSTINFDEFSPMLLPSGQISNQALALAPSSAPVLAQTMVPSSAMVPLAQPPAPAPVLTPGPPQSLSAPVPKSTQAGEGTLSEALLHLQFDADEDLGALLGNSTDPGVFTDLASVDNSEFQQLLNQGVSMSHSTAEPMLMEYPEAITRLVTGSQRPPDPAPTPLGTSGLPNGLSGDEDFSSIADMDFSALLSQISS

Regarding `C=C1C(=O)O[C@@H]2[C@@H]3[C@@]4(C=C[C@@]3(C)[C@]3(C4)C(=O)O[C@@H]4[C@H]5C(C)=CC[C@H]5[C@](C)(O)C[C@H](OC(C)=O)[C@H]43)[C@](C)(O)CC[C@@H]12`, the inhibition entry (in [1]; in the assay with RAW264.7 [3]; in assay [7]) was “Active” in each case. The fold change (FC) in assay [2] was determined as 0.79; with RAW264.7 [6], 0.21; in assay [8] it was 0.16; in the assay with RAW264.7 [9] it was 0.1; in the assay with RAW264.7 [10], 0.73; in [11] it was 0.49. Besides, the fold change (FC) in assay [12] was 0.21; in the assay with RAW264.7 [13] it was 0.56. In addition, the inhibition entry in [4] was “inactive”. Moreover, the inhibition result in the assay on RAW264.7 [5] and with Rattus norvegicus was “Dose-dependent effect” in each case.
